Source: PMC10739243 (ACS Bio & Med Chem Au, 2023)
Residues, ends and D or L forms follow the SMILES beside them.

Tests used:
L929 cells [1] = experiment: Cellular uptake of CF-labeled peptides by FACS; assay type: cell-based; details: 10 μM CF-labeled peptide, 6 h incubation
Outline: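 L929 cells grown in DMEM with 10% FBS and 1% penicillin-streptomycin, seeded at 50×10^4 cells/well, and cultured 24 h. Treated 6 h with 10 μM carboxyfluorescein-labelled peptide. Washed with PBS (10 mM, pH 7.4), detached with 0.25% trypsin, pellet washed three times with PBS, then analysed by flow cytometry.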

L929 cells [2] = experiment: Cellular uptake mechanism by FACS; assay type: cell-based
ctDNA = experiment: Hoechst; assay type: binding; details: Hoechst-bound ctDNA titrated with peptide, fluorescence at 460 nm
[3] = tested on: plasmid DNA (pDNA, 4.7 kb); assay type: binding
pDNA = experiment: DLS and ζ-potential of peptide/pDNA polyplex; assay type: physicochemical
Outline: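 Plasmid was pEGFP-C2 (4.7 kb), isolated from E. coli DH5α, with purity checked by A260/A280. It was mixed with peptide (0–25 μM) in Tris-HCl (10 mM, pH 7.4). Hydrodynamic size was measured by dynamic light scattering in a 1 cm quartz cuvette, alongside ζ-potential.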

[4] = Polyplex stability against NaCl, agarose gel retardation; assay type: physicochemical; details: pDNA condensed with 25 μM peptide, NaCl treatment

C[C@H](N)C(=O)N[C@@H](C)C(=O)N[C@@H](CCCCN)C(=O)N[C@@H](CCCCN)C(=O)N[C@@H](C)C(=O)N[C@@H](C)C(=O)N[C@@H](C)C(=O)N[C@@H](CCCCN)C(=O)N[C@@H](CCCCN)C(=O)N[C@@H](C)C(=O)N[C@@H](C)C(=O)N[C@@H](C)C(=O)N[C@@H](CCCCN)C(=O)N[C@@H](CCCCN)C(=O)N[C@@H](C)C(=O)N[C@@H](C)C(=O)N[C@@H](C)C(=O)N[C@@H](CCCCN)C(=O)N[C@@H](CCCCN)C(=O)N[C@@H](C)C(N)=O [Ku-A4] (H-AAKKAAAKKAAAKKAAAKKA-NH2; N-terminus assumed)
cell penetration efficacy (cellular uptake, FACS) (L929 cells [1]): superior cell penetration ability | inhibition of cellular uptake by macropinocytosis inhibitor amiloride (L929 cells [2]): 48% | reduction of peptide uptake by energy depletion with NaN3 (L929 cells [2]; 0.1% NaN3 pre-incubated 1 h before peptide): 38% | cellular uptake at 4 °C (reduced to) (L929 cells [2]; 1 h pre-incubation at 4 °C then peptide 6 h at 4 °C): 18% | peptide concentration for complete Hoechst displacement (ctDNA): 10 µM | peptide concentration for complete condensation of DNA (gel) [3]: 3 µM | size of polyplex at higher peptide concentrations (pDNA; DLS, pDNA in Tris-HCl 10 mM pH 7.4, higher peptide concentrations (up to 25 μM)): 140 nm | ζ-potential of polyplex at 25 μM peptide (pDNA; DNA 200 ng/mL, 25 μM peptide): +16.4 mV | NaCl concentration at which polyplex starts disassembling [4]: 250 mM
